# SKKanGAS inh: blocks kanamycin growth of S. pyogenes SKKanGAS strain; BacTiter-Glo, 6 h; inhibition, % at 7.5 µM; actives 1.3% (n = 300,000);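 active = mean replicate score, as percent of positive control median, at least 50; inconclusive = mean below 50 but one replicate at or above 50; inactive = mean and every replicate below 50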;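 also: strain carries kanamycin resistance gene driven by streptokinase promoter and grows in 40 µg/ml kanamycin; loss of luminescence reflects streptokinase promoter inhibition or plain growth inhibition; 0% = median of DMSO wells and 100% = positive control at its reference dose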
# Cl transport mod: modulators of human KCC2 chloride dependent transport; Q9H2X9; KCC2 cells, thallium flux FluoZin-2 fluorescence; B-score of Tl+ flux slope (higher = more flux/activation; lower = inhibition) at 10 µM; actives 2.2% (n = 190,000);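 active = thallium flux slope and its plate-corrected score both differing from the plate sample mean at a set confidence after two filtering rounds, in either direction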;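 also: slope of fluorescence scaled to starting intensity during 10 to 20 s after thallium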
# Insulin prom up: MIN6 insulin promoter up-regulation; MIN6 insulin promoter-GFP reporter, high-content imaging; stronger effect = higher value; z-score at 5 µM; actives 0.3% (n = 190,000);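 active = z-score above 3 at 5 µM with at least 500 cells counted in the well; inconclusive = wells under 500 cells, flagged as cytotoxic or low count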
# Rad51 HR inh: Rad51 (human) homologous recombination inhibition. Q06609. hRad51 DNA strand exchange, fluorescence dequenching. inhibition, % at 10 µM. actives 0.085% (n = 200,000);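 active = inhibition above 40% at the single screening dose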;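 also: 0% = DMSO control wells and 100% = blanks with heterologous ssDNA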
# Target sequence (Q06609 whole entry, looked up): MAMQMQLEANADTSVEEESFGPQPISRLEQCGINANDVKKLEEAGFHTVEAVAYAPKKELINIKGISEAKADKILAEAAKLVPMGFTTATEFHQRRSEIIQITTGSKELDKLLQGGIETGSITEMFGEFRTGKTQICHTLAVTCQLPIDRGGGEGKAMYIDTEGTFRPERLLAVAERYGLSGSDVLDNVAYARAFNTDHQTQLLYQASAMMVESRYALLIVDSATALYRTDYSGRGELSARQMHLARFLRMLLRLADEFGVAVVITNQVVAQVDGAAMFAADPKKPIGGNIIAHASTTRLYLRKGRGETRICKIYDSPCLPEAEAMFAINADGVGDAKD
#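 material = hRad51 filaments on single-stranded DNA | timing = filaments 15 min 37 °C, then compound 30 min | signal = FRET fluorescence dequenching, excitation 485 nm, emission 520 nm | benchmarks = control wells and blank wells on each plate | evaluation = percent inhibition relative to plate controls and blanks | compound = 10 µM final, single point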
# Autophagy HCS: autophagy modulation, high-content screen. MEF GFP-LC3 puncta imaging; test concentration mostly 10 µM. calls only at 10 µM (by protocol). actives 0.98% (n = 190,000);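 active = percentage of spot-positive cells more than 3 SD above its plate mean, without a fluorescence outlier flag or 80% toxicity; inconclusive = no clear call, values can overlap the other calls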;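 also: spot-positive cell cutoff set from DMSO-treated cells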
# WT yeast gro inh: growth inhibition of WT yeast, mitochondrial fusion screen. mitochondrial fusion phenotypic screen, WT strain. AID 1362. actives 2.1% (n = 190,000). inhibition, % at 10 µM; in the data active = inhibition above about 58%; tested in S. cerevisiae
# Numbers without * were called inactive; i = inactive; ? = inconclusive; nt = no result given; + = active, no number. The list is not random: actives were taken first. Their share in the collection is about 4.2%.
SMILES,SKKanGAS inh,Cl transport mod,Insulin prom up,Rad51 HR inh,Autophagy HCS,WT yeast gro inh
CC(C)c1cc(N2CCC(=O)NC2=O)cc(C(=O)O)c1O,-3,1.9,0.9,0,i,-14
COc1ccc(C(=O)CSc2nnc3ccc(-c4ccccn4)nn23)cc1,-3,0.59,-0.29,-14,i,12
Cc1cc(Br)ccc1NC(=O)CN(C)C(=O)COc1cccc2c1OC(C)(C)C2,-14,nt,nt,nt,nt,nt
CCOc1ccc(NC(C)c2cc(Cl)ccc2O)cc1 (centres undefined),-13,-0.071,nt,2,i,7
COc1cc(OC)cc(OC(=O)c2ccc3c(=O)n4c(nc3c2)CCC4)c1,41,nt,nt,nt,nt,nt
CCCn1c(=O)c(C(=O)NNC(=O)Cc2ccccc2)c(O)c2ccccc21,36,nt,nt,nt,nt,nt
C/C=C\C(=O)Nc1cccc(C2=NOC3(C2)C[C@H](C(N)=O)N(C(=O)Cc2ccc([N+](=O)[O-])cc2)C3)c1 (some centres undefined),-5,0.037,0.52,-6,nt,nt
Nc1c(C(=O)NCCN2CCOCC2)c2nc3ccccc3nc2n1-c1ccccc1,2,nt,nt,-2,i,27
N#C/C(=N\Nc1ccc(S(=O)(=O)N2CCOCC2)cc1)C(N)=S,65*,0.51,-0.14,8,nt,nt
Cc1ccc(CNC(=O)c2ccc(S(=O)(=O)N(C)C)cc2)n1C,-2,nt,nt,nt,nt,nt
c1cc2c(cc1C1CCCCC1)c1c3n2CCCNC3CCC1 (centres undefined),25,-0.37,?,1,+,91
CC1(C)CCC23CC[C@]4(C)C(OC2=O)(C3C1)[C@H]1O[C@H]1C1[C@@]2(C)CC[C@@H](O)C(C)(C)C2CC[C@]14C (some centres undefined),nt,nt,nt,5,nt,nt
COC(=O)C1=C(C)NC2=C(C(=O)CC(c3cccs3)C2)C1c1ccsc1 (centres undefined),1,nt,0.68,-2,i,-1
Cc1cc(N=Cc2cc(Cl)ccc2O)no1,0,-2.1,1.3,1,i,58*
COC1(C)CC2C(CC1OC(=O)c1cc([N+](=O)[O-])cc([N+](=O)[O-])c1)C2(C)C (centres undefined),-1,-1.1,nt,-6,i,76*
O=[N+]([O-])c1ccc(N2CCN(Cc3ccc(Br)o3)CC2)cc1,-4,nt,nt,nt,nt,nt
O=C(NC(=S)NNC(=O)c1ccc(Cl)cc1Cl)c1cccnc1,?,1.9,-0.06,-8,i,-7
COc1ccc(-c2ccc(CO)o2)cc1N,-4,0.15,-0.15,10,+,1
O=C(c1ccc2c(c1)OCO2)N(Cc1ccco1)C1(C(=O)NC2CCCCC2)CCCCC1,-6,-0.79,0.14,-8,i,59*
O=Nc1c(O)n(Cc2ccc(Cl)cc2)c2ccccc12,8,-1.6,3*,0,i,15
COc1ccc(-c2nc(CN3CCCCC3c3nccn3C)c(C)o2)c(C)c1C (centres undefined),24,0.44,-2.3,3,i,75*
Cc1ccc2sc(N3CCN(CCNC(=O)c4ccco4)CC3)nc2c1C,-5,nt,nt,nt,nt,nt
O=S(=O)(Nc1nc(-c2sccc2Cl)cs1)c1cc(Cl)ccc1Cl,85*,nt,nt,1,i,-20
O=C(Nc1cccc(C(F)(F)F)c1)c1cccnc1N1CCN(c2ccccc2)CC1,51*,-1.4,0.08,10,i,21
N#Cc1nc(-c2ccc(OCc3ccccc3)cc2)oc1NCCCn1ccnc1,44,nt,-1.9,0,i,-5
SMILES,SKKanGAS inh,Cl transport mod,Insulin prom up,Rad51 HR inh,Autophagy HCS,WT yeast gro inh
COC(=O)c1nc(NC(=S)NC(=O)c2cccs2)sc1C,60*,nt,nt,nt,nt,nt
O=C(N/N=C/c1cc([N+](=O)[O-])ccc1Cl)c1cc(-c2ccccc2)nc2ccccc12,-5,0.63,-0.05,2,nt,nt
CCCc1nn(C)c(C(=O)Nc2cccc3ccccc23)c1Cl,25,0.73,-0.33,1,+,1
Cc1ccccc1N(C(=O)CNC(=O)c1ccco1)C(C(=O)NC1CCCC1)c1ccncc1 (centres undefined),15,nt,nt,nt,nt,nt
O=C(NCCc1ccc(Cl)cc1)C1CCN(c2ncccn2)CC1,-4,nt,0.17,-11,i,-3
Cc1ccc(Nc2nc(-c3c(C)nc4ccccn34)cs2)cc1,-6,-0.21,?,0,i,71*
CCCCNC(=S)N(C)/N=C/c1ccc2c(c1)OCO2,-15,-0.28,-0.81,-3,i,78*
O=C(CSc1ncn[nH]1)NCc1ccccc1,-4,1,5.4*,2,i,89*
CC(C)CNC(=S)NC(=O)c1ccc([N+](=O)[O-])cc1,-3,20*,-0.23,nt,i,7
Cc1ccc(-n2[nH]c(C)c(C=Nc3cc(C)ccn3)c2=O)cc1,10,4.2*,0.07,0,i,13
S=C1NCCc2ccccc2C1c1ccccc1Cl (centres undefined),4,0.044,nt,2,i,62*
CCc1sc(C(=O)Nc2ncccc2C)cc1C,-6,nt,nt,nt,nt,nt
NCc1cc2c3c(c1)CCCN3CCC2,-2,nt,nt,nt,nt,nt
O=C(Nc1ccc(F)c(Cl)c1)N1CCCCCC1,9,nt,nt,nt,nt,nt
Oc1[nH]c2c(Cl)cc(Cl)cc2c1N=NC(=S)NCC1CCCO1 (centres undefined),95*,56*,-3.6,5,i,40
COc1cccc(CC2(CO)CCCN(C/C=C/c3ccccc3OC)C2)c1 (centres undefined),5,nt,-0.59,15,i,6
O=C(O)c1cc(-c2ccc(-c3c(-c4ccc5c(c4)OCO5)noc3-c3ccsc3)cc2)nc2ccccc12,94*,nt,nt,nt,nt,nt
Cc1[nH]n(-c2ccc(Cl)cc2)c(=O)c1/C=N/c1nnc(-c2ccccc2)s1,-3,45*,-0.22,-62,i,15
CSc1nsc(/C=C/Nc2ccc(C)cc2)c1C#N,13,-0.93,3.5*,-31,i,-10
O=C(NC(=S)NCc1ccncc1)c1ccccc1,3,0.089,-0.09,-6,i,-11
CCN(C(=S)NC(=O)c1ccccc1Br)C1CCCCC1,-3,63*,-0.36,nt,i,41
C/C(=N/NC(=O)CNC(=O)C(c1ccccc1)c1ccccc1)c1ccco1,55*,-0.77,-0.38,14,nt,nt
O=C(NCc1ccccn1)c1cc(Cl)ccc1OCc1ccccc1,11,nt,nt,nt,nt,nt

# Screening results as filed in PubChem.
